One block for each molecule: values may come before it. Calls of active or inactive are those of the source. No cut-off for these calls is given here.
Experiments:
[1] = target: T1, Tyrosine-protein phosphatase non-receptor type 11 (Homo sapiens, UniProt Q06124); assay: Inhibition of human 6his-tagged SHP2 (2 to 593 residues) expressed in Escherichia coli BL21 Star (DE3) cells preincubated with IRS1_pY1172(dPEG8)pY1222 for 30 to 60 mins followed by addition of DiFMUP measured after 30 mins by fluorescence analysis
T1 sequence (Q06124 whole entry): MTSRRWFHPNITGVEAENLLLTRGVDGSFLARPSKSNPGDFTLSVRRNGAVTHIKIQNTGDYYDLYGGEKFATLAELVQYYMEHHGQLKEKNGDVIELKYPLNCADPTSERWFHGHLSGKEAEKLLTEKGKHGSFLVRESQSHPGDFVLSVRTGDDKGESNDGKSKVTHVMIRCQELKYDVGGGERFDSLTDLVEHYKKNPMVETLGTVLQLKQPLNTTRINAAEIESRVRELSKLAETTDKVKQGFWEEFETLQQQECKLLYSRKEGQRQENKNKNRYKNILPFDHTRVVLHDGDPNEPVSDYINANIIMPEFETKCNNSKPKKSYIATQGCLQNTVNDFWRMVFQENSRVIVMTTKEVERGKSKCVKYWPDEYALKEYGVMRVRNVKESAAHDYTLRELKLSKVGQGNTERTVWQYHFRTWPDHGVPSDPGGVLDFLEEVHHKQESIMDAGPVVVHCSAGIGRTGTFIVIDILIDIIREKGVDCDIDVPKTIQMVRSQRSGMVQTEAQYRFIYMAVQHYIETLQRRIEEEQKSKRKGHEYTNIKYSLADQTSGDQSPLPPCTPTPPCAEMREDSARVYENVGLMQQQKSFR

[2] = Oral bioavailability in C57BL/6 mouse at 5 mg/kg by LC-MS/MS analysis; type: ADME, organism-based; conditions: in vivo
How it was run: (§1)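 Male C57BL/6 mice dosed orally at 5 mg/kg. Whole blood taken by tail transection at 0.25, 0.5, 1, 2, 4 and 7 h into EDTA. Plasma stored at -20 °C, precipitated with acetonitrile containing internal standard. PK parameters from noncompartmental analysis; AUClast by linear trapezoidal rule. %F = (AUCinf,po/AUCinf,iv)×(Dose iv/Dose po), with IV reference at 1 mg/kg via tail vein. Results given as mean.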

Mus musculus = assay: In vivo inhibition of ERK phosphorylation in human KYSE520 cells xenografted in immunocompromised nude mouse at 30 and 100 mg/kg administered qd through oral gavage; type: functional, organism-based; conditions: in the assay text read “administered as a single dose through” for “administered qd through”
How it was run: (§2)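 Female nude mice bearing subcutaneous KYSE-520 xenografts (3 x 10^6 cells in 50% matrigel/HBSS) received a single oral gavage dose of vehicle or compound (30 or 100 mg/kg) once tumors reached roughly 500 mm3. Euthanized at set time points; plasma harvested for drug levels and xenograft fragments for p-ERK.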

[3] = Drug uptake in plasma of immunocompromised nude mouse xenografted with human KYSE520 cells administered qd via oral gavage; type: ADME; conditions: in the assay text read “administered as a single dose via” for “administered qd via”; how it was run: as §2
[4] = Solubility of the compound at pH 6.8; type: physicochemical; conditions: buffer
[5] = AUC in C57BL/6 mouse at 5 mg/kg, po by LC-MS/MS analysis; type: ADME, organism-based; conditions: in vivo; how it was run: as §1
KYSE-520 cell line [6] = assay: Antitumor activity against human KYSE520 cells xenografted in immunocompromised nude mouse assessed as tumor growth inhibition at 10 mg/kg administered qd through oral gavage relative to vehicle control; type: functional
How it was run: (§3)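 Female nude mice inoculated subcutaneously with 3 x 10^6 parental KYSE-520 cells in 50% phenol red-free matrigel in HBSS. Tumors calipered twice weekly in two dimensions. At roughly 200 mm3, mice randomized to vehicle, test compound (10, 30 or 100 mg/kg qd) or erlotinib (80 mg/kg qd), all by oral gavage. Growth compared with vehicle group.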

[7] = Apparent permeability across apical to basolateral side in human Caco2 cells; type: ADME, cell-based; conditions: Caco-2
KYSE-520 cell line [8] = assay: Antitumor activity against human KYSE520 cells xenografted in immunocompromised nude mouse assessed as tumor growth at 100 mg/kg administered qd through oral gavage relative to vehicle control; type: functional; how it was run: as §3
KYSE-520 cell line [9] = assay: Antitumor activity against human KYSE520 cells xenografted in immunocompromised nude mouse assessed as tumor growth inhibition at 30 mg/kg administered qd through oral gavage relative to vehicle control; type: functional; how it was run: as §3
KYSE-520 cell line [10] = assay: Antitumor activity against human KYSE520 cells xenografted in immunocompromised nude mouse assessed as tumor stasis at 80 mg/kg administered qd through oral gavage relative to vehicle control; type: functional, organism-based; how it was run: as §3
[11] = target: T2, Tyrosine-protein phosphatase non-receptor type 11 (Homo sapiens) (UniProt Q06124); assay: Inhibition of human 6his-tagged SHP2 (1 to 525 residues) expressed in Escherichia coli BL21 Star (DE3) cells assessed as change in melting temperature at 100 uM by SYPRO orange dye based differential scanning fluorometry
T2 sequence (whole entry): T1 sequence (Q06124 whole entry)
How it was run: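 Thermal shift with SHP2 1-525 construct at 100 µg/mL, 5× SYPRO Orange, 100 mM Bis-Tris pH 6.5, 100 mM NaCl, 0.25 mM TCEP, 5% DMSO; compound at 100 µM final. Ramp 25–75 °C in 0.5 °C steps, ex 465/em 580 nm. Tm as transition midpoint by semi-parametric fit; ΔTm against mean of 32 DMSO-only apo controls per plate.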

[12] = target: T1, Tyrosine-protein phosphatase non-receptor type 11; assay: Inhibition of human SHP2 PTP domain (237 to 529 residues) by fluorescence analysis

IC50 [1]: 6.5 µM
Structure (SMILES): CN(C)C1CCN(c2ncc(-c3cccc(Cl)c3Cl)c(N)n2)CC1

IC50 [1]: 99 µM
Structure (SMILES): C[C@@H]1CN(c2ncc(-c3cccc(Cl)c3)c(N)n2)C[C@H](C)N1

IC50 [1]: 54 µM
Structure (SMILES): C[C@@H]1CN(c2ncc(-c3ccc(Cl)c(Cl)c3)c(N)n2)C[C@H](C)N1

IC50 [1]: > 100 µM
Structure (SMILES): Cc1cccc(-c2cnc(N3C[C@@H](C)N[C@@H](C)C3)nc2N)c1C

ΔTm [11]: 3 to 3.02 °C
IC50 [12]: > 100 µM
Structure (SMILES): C[C@@H]1CN(c2ncc(-c3cccc(Cl)c3Cl)c(N)n2)C[C@H](C)N1

Second part, the molecule before the results:

Structure (SMILES): Nc1nc(N2CCC(N)CC2)ncc1-c1cccc(Cl)c1Cl
IC50 [1]: 1.3 µM

Structure (SMILES): CC1(N)CCN(c2cnc(-c3cccc(Cl)c3Cl)c(N)n2)CC1
bioavailability [2]: 46%
inhibition (Mus musculus): Active
Drug uptake [3]: Dose-dependent effect
solubility [4]: > 500 µM
AUC [5]: 565 µM·h
TGI (KYSE-520 cell line [6]): 19%
Papp A→B [7]: 13.2 ×10⁻⁶ cm/s
T/C (KYSE-520 cell line [8]): 3%
TGI (KYSE-520 cell line [9]): 61%

Structure (SMILES): CNc1nc(N2CCC(C)(N)CC2)cnc1-c1cccc(Cl)c1Cl
IC50 [1]: 22 µM

Structure (SMILES): C#Cc1cccc(Nc2ncnc3cc(OCCOC)c(OCCOC)cc23)c1
Activity (KYSE-520 cell line [10]): Active

Reference: ChEMBL document CHEMBL4431317, “Allosteric Inhibition of SHP2: Identification of a Potent, Selective, and Orally Efficacious Phosphatase Inhibitor” (J Med Chem, 2016)
